Experimental data reported in PubChem BioAssay AID1230 (PCMD, 2008).
Among all 210,000 compounds or so, about 220 (0.1%) were called active.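 How the source made its calls: active means signal enhancement of 30% or more; inactive means the rest.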 For the sample, actives were picked, then their nearest neighbours and some compounds at random.

Each compound was assayed against E3 ubiquitin-protein ligase Mdm2 (Homo sapiens) (UniProt Q00987) (assay: MDM2-luciferase reporter signal enhancers, primary screen, MDM2 E3 ligase inhibitor project, cell-based, luminescence, 1536-well (AID 1230;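 further: luminescence tracks abundance of the self-degrading MDM2-luciferase fusion protein; higher signal means inhibition of MDM2 E3 ligase activity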)). Conditions: cell-based MDM2 ubiquitination luciferase reporter, 2 h; at 5 µM; hits give high values; 0 = plate control, 100 = twice control, blank-subtracted.
Sequence of E3 ubiquitin-protein ligase Mdm2 (Homo sapiens) (Q00987 whole entry, looked up, the tested form may be a part): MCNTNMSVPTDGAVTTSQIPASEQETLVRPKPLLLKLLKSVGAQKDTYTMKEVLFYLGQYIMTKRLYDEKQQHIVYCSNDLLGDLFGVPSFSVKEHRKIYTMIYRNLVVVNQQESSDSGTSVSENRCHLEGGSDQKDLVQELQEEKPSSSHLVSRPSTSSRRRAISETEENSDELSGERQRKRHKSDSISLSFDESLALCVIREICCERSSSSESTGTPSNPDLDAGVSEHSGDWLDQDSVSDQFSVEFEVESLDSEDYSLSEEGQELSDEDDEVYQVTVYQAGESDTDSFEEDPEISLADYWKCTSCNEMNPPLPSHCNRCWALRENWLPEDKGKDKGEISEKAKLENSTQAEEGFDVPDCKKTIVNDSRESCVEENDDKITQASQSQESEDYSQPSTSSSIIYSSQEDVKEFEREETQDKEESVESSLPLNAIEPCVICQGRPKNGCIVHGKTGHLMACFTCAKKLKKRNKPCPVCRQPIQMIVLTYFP
In short: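 Test system: stable mammalian line carrying autodegrading MDM2–luciferase fusion reporter; quantity: 2000 cells in each well; times: 4 h cell settling then 2 h compound exposure, 37 °C; detection: luminescence with SteadyLite reagent, 15 min at room temperature; evaluation: percent signal gain over controls, blank-subtracted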

Row | Compound | signal enhancement
1 | CCN(CCO)C(=S)Nc1cc(C(=O)OC)ccc1C(=O)OC | 3.69% (inactive)
2 | CCOC(=O)CNC(=O)CSc1nnnn1-c1cc(C)ccc1C | 16.5% (inactive)
3 | Cn1c(C(=O)NCCCN2CCCCC2)cc2sccc21 | -19.5% (inactive)
4 | Clc1ccc(-c2cc(-c3ccccn3)on2)c(Cl)c1 | -77.9% (inactive)
5 | Cn1ccc(=NC=C(C#N)C#N)c2ccccc21 | 30.3% (active)
6 | COc1ccc(CCNC(=O)C(=O)Nc2ccc3nc4n(c(=O)c3c2)CCCCC4)cc1OC | 3.62% (inactive)
7 | CCNc1nc(NCC)nc(N/N=C/c2ccc(O)c(OC)c2)n1 | -10% (inactive)
8 | S=c1[nH]nc(-c2cccs2)n1/N=C/c1cn(-c2ccccc2)nc1-c1ccc(Cl)cc1 | -7.25% (inactive)
9 | CCOc1ccc(C2NC(=S)NC3=C2CCc2ccccc23)cc1 (stereo not given) | -16.9% (inactive)
10 | Brc1ccc2c(c1)[C@H]1OCC[C@H]1[C@@H](c1cccs1)N2 | -17.3% (inactive)
11 | O=C(NNC(=S)Nc1ccc(F)cc1)[C@H]1C[C@@H]1c1ccccc1 | -1.61% (inactive)
12 | Cc1nnc(C)c2c(C)n(N)c(C)c12 | -11.1% (inactive)
13 | Nc1nc(NCC2CCCO2)nc(Nc2ccccc2F)c1[N+](=O)[O-] (stereo not given) | 1.79% (inactive)
14 | C/C(=N\NC(N)=S)c1ccncc1 | -0.15% (inactive)
15 | COCCn1c(=NC(=O)c2ccccc2[N+](=O)[O-])sc2cc(S(C)(=O)=O)ccc21 | -5.21% (inactive)
16 | CCOC(=O)c1c(NC(=S)NC)sc2c1CCCC2 | -8.08% (inactive)
17 | O=C(CNCc1ccc(Cl)cc1)Nc1cccc(C(=O)O)c1 | 35.7% (active)
18 | CCOC(=O)/C=C/CN(C(=O)OC(C)(C)C)S(=O)(=O)N1CC=CC1 | 1.19% (inactive)
19 | Cc1onc(-c2c(Cl)cccc2Cl)c1C(=O)NNC(=O)c1c(-c2c(Cl)cccc2Cl)noc1C | -1.5% (inactive)
20 | COC(=O)N(NC(=O)C(O)(C(C)C)C(C)C)c1ccccc1 | -12.4% (inactive)

Row | Compound | signal enhancement
21 | COc1ccc(OC)c(-n2c(-c3ccn[nH]3)n[nH]c2=S)c1 | -7.17% (inactive)
22 | Cc1cc(OC(=O)c2ccccc2)c([N+](=O)[O-])c(=O)[nH]1 | 39.8% (active)
23 | CC(C)COC(=O)n1c(=O)oc2ccc(S(=O)(=O)N3CCCCC3)cc21 | -7.89% (inactive)
24 | CC(=O)N1N=C(c2ccncc2)OC1(Cc1ccccc1)Cc1ccccc1 | -11.4% (inactive)
25 | CS(=O)(=O)c1ccc2nnn(OCC(=O)Nc3cccc(C#N)c3)c2c1 | -16.9% (inactive)
26 | NC(=O)CC(NC(=O)Cc1cccc2ccccc12)c1ccc(NCc2cc(F)ccc2F)c([N+](=O)[O-])c1 (stereo not given) | 5.13% (inactive)
27 | Clc1ccc(CSc2nnc3c(n2)[nH]c2ccccc23)cc1 | -10.6% (inactive)
28 | O=C(Nc1ccc(N2CCOCC2)nc1)c1c(F)cccc1F | -15% (inactive)
29 | CCCSc1ncccc1C(=O)O | -7.45% (inactive)
30 | CCO[C@@H]1OC(C(=O)NC2CC2)=C[C@H](C)[C@H]1CCCO | -12.6% (inactive)
31 | C=CCC1(C#N)C(=S)NC(C)=C(C(=O)OCC)C1c1ccccc1 (stereo not given) | 9.19% (inactive)
32 | COc1ccc(/C=N/NS(=O)(=O)c2ccc(NC(C)=O)cc2)cc1 | -14.4% (inactive)
33 | Clc1ccc(C[n+]2cc(-c3ccccc3)n3c2CCC3)cc1 | -18.4% (inactive)
34 | Fc1ccc(Nc2nnns2)cc1 | -6.61% (inactive)
35 | O=C1NC[C@@H](Cc2ccc(O)cc2)N(CCc2cccc(F)c2)C1=O | 10.9% (inactive)
36 | COc1cccc(C2Nc3cccc4cccc(c34)N2)c1 | -2.34% (inactive)
37 | CCOc1c(Nc2cccc(Cl)c2)c(=O)c1=O | -2.35% (inactive)
38 | Cc1cc(Nc2ccc(N3CCOCC3)cc2)c2cccc(C)c2n1 | 5.92% (inactive)
39 | O=C(CCS(=O)(=O)c1ccccc1Cl)Nc1ccc(S(=O)(=O)Nc2ncccn2)cc1 | -14.3% (inactive)
40 | O=S(=O)(c1ccc(NC(=S)NN=C(C2CC2)C2CC2)cc1)N1CCOCC1 | -6.04% (inactive)

Row | Compound | signal enhancement
41 | Cn1nccc1NC(=O)Nc1ccc(OC(F)(F)F)cc1 | -5.96% (inactive)
42 | CCC(C)(C)NC(=O)C(c1ccc(O)cc1)N(C(=O)Cn1nnc2ccccc21)c1ccc(NC(C)=O)cc1 (stereo not given) | -11.7% (inactive)
43 | O=C(NCCCN1CCN(c2ccccc2F)CC1)C1CCC(=O)N1C1CCCCC1 (stereo not given) | -15.4% (inactive)
44 | CC1(C)CCSC(/C=C/c2ccccc2)=N1 | 3.53% (inactive)
45 | Cc1ccc(/C=N/NC(=S)Nc2cccc(S(=O)(=O)N(C)C)c2)o1 | -13.3% (inactive)
46 | O=S(=O)(Nc1ccc(OC(F)(F)F)cc1)c1cccc2nonc12 | 7.33% (inactive)
47 | CN(c1ccc(C(=O)NCCC2=CCCCC2)cc1)S(C)(=O)=O | -36.2% (inactive)
48 | Cc1cccc(N2CCN(Cc3nc(C4CC4)no3)CC2)n1 | 2.81% (inactive)
49 | Nc1ccccc1SC(C[N+](=O)[O-])c1ccccc1 (stereo not given) | -3.83% (inactive)
50 | O=C(Nc1cccc(Cl)c1)Nc1nnc(-c2ccccc2)o1 | -7.54% (inactive)
51 | N#CC1=C(N)Oc2c(ccc3cccnc23)C1c1ccncc1 (stereo not given) | -12.4% (inactive)
52 | CCCN(CCC)c1ccc(C(O)c2nnc(-c3ccccc3)o2)cc1 (stereo not given) | -18.3% (inactive)
53 | Cn1cnc([N+](=O)[O-])c1Sc1n[nH]c(N)n1 | -5.56% (inactive)
54 | NS(=O)(=O)c1ccc(NC(=O)COC(=O)c2cc3ccccc3oc2=O)cc1 | -3.08% (inactive)
55 | COc1cc(OC)c2ccc(=O)oc2c1C(CCN1CCN(c2ccccc2)CC1)c1ccc2c(c1)OCO2 (stereo not given) | 6.23% (inactive)
56 | CCOC(=O)Cn1nnnc1C | 38.2% (active)
57 | O=C(CCl)Nc1cccc(CP(=O)(c2ccccc2)c2ccccc2)c1 | -14.8% (inactive)
58 | CN(C)c1cc(-c2ccc(F)cc2)oc(=O)c1Cl | -15.5% (inactive)
59 | Nc1ccc(-c2nnc(-c3ccc(-c4ccccc4)cc3)o2)cc1 | -17.1% (inactive)
60 | Cc1cccc(N(C)C(=O)c2cc3c(=O)[nH]c4ccc(C)cc4c3s2)c1 | 2.91% (inactive)
